Measurements reported in ChEMBL document CHEMBL3822448, “The chemical synthesis and preliminary biological studies of phosphodiester and phosphorothioate analogues of 2-methoxy-lysophosphatidylethanolamine” (2016).
The source made the active and inactive calls. The calls are words filed in the database; no cut-off is given here.

Columns and labels:
[1] = tested on: PC-3; test: Cytotoxicity against human PC3 cells assessed as reduction in cell viability at 5 uM after 24 to 48 hrs by resazurin-based prestoblue assay; assay type: functional
Procedure, shortened: (§1)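 PC3 human prostate cancer cells (express LPA1 receptor) seeded at 5,000/well, cultured 24 and 48 h, then treated with LPE analogues at 5, 10, 25 or 50 μM for 24 or 48 h. Viability read with resazurin-based PrestoBlue reagent and expressed as % of untreated control (100%). Means ± SD of at least three independent experiments; P < 0.05 versus control.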

[2] = (§2) Cytotoxicity against human PC3 cells assessed as reduction in cell viability at 25 uM after 48 hrs by resazurin-based prestoblue assay; assay type: functional, PC-3; procedure, shortened: as §1
[3] = (§3) Cytotoxicity against human PC3 cells assessed as reduction in cell viability at 50 uM after 48 hrs by resazurin-based prestoblue assay; assay type: functional, PC-3; procedure, shortened: as §1
[4] = tested on: PC-3; test: Cytotoxicity against human PC3 cells assessed as reduction in cell viability at 10 uM after 24 to 48 hrs by resazurin-based prestoblue assay; assay type: functional; procedure, shortened: as §1
[5] = tested on: PC-3; test: (§4) Cytotoxicity against human PC3 cells assessed as reduction in cell viability at 10 uM after 48 hrs by resazurin-based prestoblue assay; assay type: functional; procedure, shortened: as §1
[6] = tested on: PC-3; test: as §2; assay type: functional; procedure, shortened: as §1
[7] = tested on: PC-3; test: as §3; assay type: functional; procedure, shortened: as §1
[8] = tested on: PC-3; test: Cytotoxicity against human PC3 cells assessed as reduction in cell viability at 50 uM after 24 to 48 hrs by resazurin-based prestoblue assay; assay type: functional; procedure, shortened: as §1
[9] = as §4; assay type: functional, PC-3; procedure, shortened: as §1
[10] = Cytotoxicity against human PC3 cells assessed as reduction in cell viability at 10 uM after 24 hrs by resazurin-based prestoblue assay; assay type: functional, PC-3; procedure, shortened: as §1

Structure (SMILES) | Activity [1] | Activity [2] | Activity [3] | Activity [4] | Activity [5] | Activity [6] | Activity [7] | Activity [8] | Activity [9] | Activity [10]
CCCCCCCCCCCCCCCC(=O)OCC(COP(=O)(S)OCCN)OC (configuration not stated) | inactive | 79.1% | 70% | inactive |  |  |  |  |  | 
CCCCCCCCCCCCCC(=O)OCC(COP(=O)(S)OCCN)OC (mixture of isomers) | inactive | 59.8% | 43.8% | inactive |  |  |  |  |  | 
CCCCCCCC/C=C\CCCCCCCC(=O)OCC(COP(=O)(O)OCCN)OC (mixture of isomers) | inactive |  |  | inactive | Active | Active | Active |  |  | 
CCCCCCCC/C=C\CCCCCCCC(=O)OCC(COP(=O)(S)OCCN)OC (mixture of isomers) | inactive |  |  | inactive |  |  |  | inactive |  | 
CCCCCCCCCCCCCCCCCC(=O)OCC(COP(=O)(S)OCCN)OC (mixture of isomers) | inactive |  |  | inactive |  |  |  | inactive |  | 
CCCCCCCCCCCCCCCC(=O)OCC(COP(=O)(O)OCCN)OC (racemic) | inactive | 49.5% | 24.9% |  |  |  |  |  | 78.8% | 
CCCCCCCCCCCCCC(=O)OCC(COP(=O)(O)OCCN)OC (racemic) |  | 22.7% | 6.3% |  |  |  |  |  | 59.8% | 68.2%
CCCCCCCCCCCCCCCCCC(=O)OCC(COP(=O)(O)OCCN)OC (racemic) | inactive |  |  | inactive | Active | Active | Active |  |  | 
